Calls of active or inactive are those of the source. No cut-off for these calls is given here.
How the values were obtained:
Format in all cases: functional, cell-based
[1] = Cytotoxicity against human Bel7402 cells after 72 hrs by alamar blue assay; details: Bel-7402, 72 h
Method in brief: (§1)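 Cells seeded and cultured overnight, then exposed to compound at varying concentrations for 72 h. Cells were then incubated 2-4 h in medium containing 10% Alamar blue, and fluorescence was read at ex 530/em 590 nm. Dose-response curves used at least five concentrations, and IC50 (50% growth inhibition) was taken from these curves. Culture was at 37 °C.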

SK-BR-3 = assay: Cytotoxicity against human SK-BR-3 cells after 72 hrs by alamar blue assay; details: SK-BR-3, 72 h; method in brief: as §1
MDA-MB-468 = assay: Cytotoxicity against human MDA-MB-468 cells after 72 hrs by alamar blue assay; details: MDA-MB-468, 72 h; method in brief: as §1
[2] = Cytotoxicity against human HL60 cells after 72 hrs by alamar blue assay; details: HL-60, 72 h; method in brief: as §1
PC-3 [3] = assay: Induction of mitotic arrest in human PC3 cells assessed as increase in MPM-2 level at 40 nM after 24 hrs by Western blot method
Method in brief: (§2)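 PC-3 cells were treated 24 h with compound (0.5-4 µM) or taxol (40 nM) as positive control, then lysed in RIPA with PMSF and protease inhibitors. Lysates were run on SDS-PAGE and transferred to PVDF, which was blocked with 5% milk for 1 h. Membranes were probed overnight at 4 °C for MPM-2 (1:1000), phospho-H3 (1:600) or β-actin (1:1000), followed by HRP secondary and chemiluminescence.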

PC-3 [4] = assay: Induction of mitotic arrest in human PC3 cells assessed as increase in multipolar spindle formation at 40 nM after 6 hrs using DAPI staining by immunofluorescence-based laser scanning confocal microscopy
Method in brief: (§3)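 PC-3 cells on confocal dishes were exposed 6 h to compound (2 µM) or taxol (40 nM), then fixed in 4% paraformaldehyde overnight at 4 °C and blocked. They were stained overnight at 4 °C with anti-β-tubulin and anti-γ-tubulin (1:100 each), then 1 h with Alexa Fluor 488/647 secondaries, and co-stained for DNA. Spindles and centrosomes were imaged by confocal microscopy.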

PC-3 [5] = assay: Induction of mitotic arrest in human PC3 cells assessed as increase in supernumerary centrosome formation at 40 nM after 6 hrs using DAPI staining by immunofluorescence-based laser scanning confocal microscopy; method in brief: as §3
PC-3 [6] = assay: Induction of mitotic arrest in human PC3 cells assessed as increase in histone H3 phosphorylation at Ser10 at 40 nM after 24 hrs by Western blot method; method in brief: as §2

Compound	IC50 [1] [µM]	IC50 (SK-BR-3) [nM]	IC50 (MDA-MB-468) [µM]	IC50 [2] [µM]	Activity (PC-3 [3])	Activity (PC-3 [4])	Activity (PC-3 [5])	Activity (PC-3 [6])
S=C(NCc1cccnc1)SCCc1nnc(-c2ccc3ncccc3c2)o1	1.79	850	1.69					
CN1CCOc2cc(CNC(=S)SCCC#N)cnc21	327			82.8				
S=C(NCc1cccnc1)SCCc1nnc(-c2ccsc2)o1	1.23	1030	3.26					
O=S(=O)(O)CCCSC(=S)NCc1cccnc1	6.59	6770	11.1					
S=C(NCc1cccnc1)SCCc1nc2ccccc2o1	2.88	820	4.3					
CC(=O)O[C@H]1C(=O)[C@@]2(C)[C@H]([C@H](OC(=O)c3ccccc3)[C@]3(O)C[C@H](OC(=O)[C@H](O)[C@@H](NC(=O)c4ccccc4)c4ccccc4)C(C)=C1C3(C)C)[C@]1(OC(C)=O)CO[C@@H]1C[C@@H]2O					Active	Active	Active	Active
CC1(C)OB(CCCSC(=S)NCc2cccnc2)OC1(C)C	4.27	6820	6.62					
O=C(CCSC(=S)NCc1cccnc1)NCc1ccccc1	> 100	> 100000	> 100					
N#CCCSC(=S)NCc1cnc2ccccc2c1	96.4			5.18				
N#CCCSC(=S)NCc1cnc(N2CCOCC2)nc1	22.4			5.03				
S=C(NCc1cccnc1)SCCc1nc2ccccc2[nH]1	9.3	1690	11.5					
CCOP(=O)(CCSC(=S)NCc1cccnc1)OCC	50.8	51000	60.4					
S=C(NCc1cccnc1)SCCc1nc2ccccc2s1	3.56	1390	9.71					
CC(=O)CCSC(=S)NCc1cccnc1	3.43	1120	4.22					
OCCSC(=S)NCc1cccnc1	3.65	1320	6.61					
N#CCCSC(=S)NCc1cccnc1	1.03	2840	9.53	0.74				
Cc1cc(CNC(=S)SCCC#N)n(C)n1	4.26			4.17				
Cc1c(CNC(=S)SCCC#N)cnn1-c1ccccc1	24.9			6.05				
COc1ccc(-c2nnc(CCSC(=S)NCc3cccnc3)o2)cc1	1.54	2960	5.22					
S=C(NCc1cccnc1)SCCc1nnn[nH]1	57.7	> 100000	> 100					
Cc1nc(-c2ccccc2)oc1CNC(=S)SCCC#N	17.9			7.88				

Compound	IC50 [1] [µM]	IC50 (SK-BR-3) [nM]	IC50 (MDA-MB-468) [µM]	IC50 [2] [µM]	Activity (PC-3 [3])	Activity (PC-3 [4])	Activity (PC-3 [5])	Activity (PC-3 [6])
N#CCCSC(=S)NCc1nnc(-c2ccccc2)s1	18.7			11.8				
CCCCOC(=O)CCSC(=S)NCc1cccnc1	6.35	4460	12.8					
Cn1cccc1CNC(=S)SCCC#N	227			282				
S=C(NCc1cccnc1)SCCc1nnc(-c2cc3ccccc3s2)o1	6.89	5320	6.77					
Cc1cc(-c2nnc(CCSC(=S)NCc3cccnc3)o2)no1	1.68	1730	6.14					
S=C(NCc1cccnc1)SCCc1nnc(-c2ccc3ccccc3n2)o1	1.95	790	3.5					
NC(=O)CCSC(=S)NCc1cccnc1	3.33	1160	4.63					
O=C(O)CCSC(=S)NCc1cccnc1	7.42	7970	9.32					
S=C(NCc1cccnc1)SCCc1nnc(-c2ccco2)o1	1.59	810	3.32					
S=C(NCc1cccnc1)SCCn1nc2ccccc2n1	2.66	980	11.6					
N#CCCSC(=S)NCc1cncs1	296			109				
S=C(NCc1cccnc1)SCCc1nnc(-c2cc[nH]c2)o1	1.17	820	2.04					
S=C(NCc1cccnc1)SCCc1nnc(-c2ccc(Cl)cc2)o1	1.26	860	1.98					
O=[N+]([O-])c1ccc(-c2nnc(CCSC(=S)NCc3cccnc3)o2)cc1	1.84	1540	4.6					
S=C(NCc1cccnc1)SCCc1nnc(-c2cnccn2)o1	1.43	1290	1.71					
S=C(NCc1cccnc1)SCCc1nc(-c2ccccc2)no1	2.8	1290	10.1					
S=C(NCc1cccnc1)SCCc1nnc(-c2cccs2)o1	1.34	1070	3.41					
FC(F)(F)c1ccc(-c2nnc(CCSC(=S)NCc3cccnc3)o2)cc1	1.22	2400	5.49					
N#CCCSC(=S)NCc1nnc(-c2ccccc2)o1	25.7			14.2				
Fc1ccccc1-c1nnc(CCSC(=S)NCc2cccnc2)o1	5.54	4690	3.42					
S=C(NCc1cccnc1)SCCc1nnc(-c2cccnc2)o1	1.37	800	3.16					

From ChEMBL document CHEMBL3769316, “Discovery of novel heteroarylmethylcarbamodithioates as potent anticancer agents: Synthesis, structure-activity relationship analysis and biological evaluation” (Eur J Med Chem, 2016)
